Measured values published in ChEMBL document CHEMBL1124173, “Enantiomers of 7-(2,3-epoxypropoxy)actinomycin D as dual-action DNA-acting antitumor agents” (J Med Chem, 1988).
Numbered stars: 1 amine (or outer) side, 2 acyl side, 3 side chain; on linkers, the order of the positions; unused ones are H or OH. Bridge positions count the residues as written; N and C are the ends. Square brackets hold non-standard residues; d marks the D form. Peptide text beside a SMILES is read from it. I, II: the chains in the order shown. Actinocin(1to9) = Cc1c2oc3c(C)ccc(C(=O)[*:2])c3nc-2c(C(=O)[*:1])c(N)c1=O; NMeV = CN[C@H](C(=O)O)C(C)C; Sar = CNCC(=O)O

Experiments:
[1] = ratio of DNA to compound bound entirely by covalent bonding to DNA base.; assay type: functional
In short: (§1)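 [3H]Drug and purified calf thymus DNA dialyzed at 37 °C in Tris HCl buffer; complex twice ethanol-precipitated to remove unbound drug. Molar DNA/drug ratio calculated from drug bound only covalently to DNA bases.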

[2] = Molar ratio of DNA to total amount of compound that is bound both intercalatively and covalently to calf thymus DNA helix; assay type: functional
In short: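 [3H]Drug and purified calf thymus DNA dialyzed at 37 °C in Tris HCl pH 7.4 (20 mM per footnote; 25 mM in methods). Equilibrated complex precipitated twice with ethanol to remove unbound drug. Molar DNA/drug ratio based on total bound drug, intercalative plus covalent.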

L1210 [3] = test: Inhibition of synthesis of [methyl-14C] thymidine into DNA, in L1210 cells.; assay type: functional, cell-based, Mus musculus; conditions: Mus musculus, L1210
In short: (§2)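 Actively growing L1210 cells in vitro. Incorporation of [5-3H]uridine into RNA, or [methyl-14C]thymidine into DNA, compared with untreated cells. IC50 is micromolar drug concentration giving 50% reduction in incorporation rate.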

L1210 [4] = test: Inhibition of synthesis of [5-3H]-uridine into RNA in L1210 cells.; assay type: functional, cell-based, Mus musculus; in short: as §2
L1210 [5] = test: 50% Inhibition of growth of L1210 cells in culture.; assay type: functional, Mus musculus; conditions: Mus musculus, L1210; read-out: ID50 (the source's name)
In short: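 L1210 leukemia cells growing actively in culture; ID50 is drug concentration (nM) giving 50% inhibition of growth relative to untreated L1210 cells.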

P388/ADR [6] = test: Antitumor activity measured as %ILS against P388/ADR, in ip implanted CDF1 mice, qd 1-9; assay type: functional, Mus musculus
In short: (§3)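 P388/ADR leukemia, a P388/S subline made resistant to intercalators, implanted ip in CDF1 mice. Drug given ip daily on days 1-9 at optimal dose. Read-out is median survival time of tumor-bearing mice and %ILS of treated dying animals versus controls. Survivors beyond 60 days are counted; 10 mice per group.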

Mus musculus [7] = test: Antitumor activity measured as % increase in life span, for ip administration of compound and ip inoculation of B16 melanoma.; assay type: functional
In short: (§4)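 B16 brei (tumor weight/Hank's balanced salt solution 1:5, 0.2 mL) implanted sc or ip into groups of nine BDF1 mice on day 0. Drug given iv on day 1 (sc tumor) or ip on days 1, 5 and 9 (ip tumor), in 0.1 mL 5% v/v Me2SO-saline. Read-out is median survival time and %ILS versus untreated controls, excluding sixty-day survivors.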

Mus musculus [8] = species on record: Mus musculus; test: Antitumor activity measured as % increase in life span, against C26 colon carcinoma.; assay type: functional
In short: (§5)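 C26 primary colon carcinoma cells (trypan blue excluding, 2.5 × 10^5 cells/mouse) implanted in CDF1 mice on day 0. Drug given ip on days 1, 5 and 9 in 0.1 mL 5% v/v Me2SO-saline at optimal dose. Read-out is median survival time; %ILS is drug-treated over control, excluding survivors. Sixty-day survivors are counted.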

Mus musculus [9] = test: Antitumor activity measured as % increase in life span, for iv administration of compound and sc inoculation of B16 melanoma.
P388/ADR [10] = test: In vitro 50% Growth inhibition of actinomycin resistant P388/ADR cells; assay type: functional, Mus musculus; conditions: Mus musculus, P388/ADR; read-out: ID50 (the source's name)
In short: (§6)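 Actively growing tumor cells in vitro (actinomycin-resistant P388/ADR leukemia; sensitive B16 melanoma); ID50 is concentration (nM) needed for 50% growth inhibition.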

B16 = test: In vitro 50% Growth inhibition of sensitive B16 cells.; assay type: functional, Mus musculus; conditions: Mus musculus, B16; read-out: ID50 (the source's name); in short: as §6
P388/ADR [11] = test: Antitumor activity against P388/ADR, in ip implanted CDF1 mice, treated ip, qd 1-9 measured as optimal dose; assay type: functional, Mus musculus
In short: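 P388/ADR leukemia implanted ip in CDF1 mice; drugs given ip once daily on days 1-9. Optimal dose recorded alongside median survival time and % increase in median life span of treated dying mice versus controls; survivors counted as >60-day survivors per group of 10.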

L1210 [12] = test: Optimal dose per injection, administered ip on days 1, 5, and 9, ip inoculation with 10E5 L1210 cells per CDF1 mouse on day 0.; assay type: functional
In short: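 CDF1 mice inoculated ip with 10^5 L1210 cells on day 0; drugs given ip on days 1, 5 and 9. Optimal dose in mg/kg per injection. %ILS is increase in median life span of treated dying mice over untreated tumor-bearing mice; survivors counted beyond 60 days, 9 per group.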

Mus musculus [13] = test: Antitumor activity measured as median survival time, for ip administration and ip inoculation of B16 melanoma.; assay type: functional; in short: as §4
Mus musculus [14] = species on record: Mus musculus; test: Antitumor activity measured as optimal dose, for B16 melanoma.
Mus musculus [15] = species on record: Mus musculus; test: percent increase in median life time (%ILS) measured in mice bearing leukemia L!210; assay type: functional
In short: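 CDF1 mice inoculated ip with 10^5 L1210 cells on day 0. Drug given ip on days 1, 5 and 9 at the optimal dose in mg/kg per injection. %ILS is the increase in median life span of treated dying animals versus untreated tumor-bearing mice. Over-60-day survivors are counted; 9 mice per group.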

P388/ADR [16] = test: Antitumor activity measured as Median survival time in days against P388/ADR, in ip implanted CDF1 mice, qd 1-9; assay type: functional, Mus musculus; in short: as §3
Mus musculus [17] = test: Antitumor activity measured as median survival time, for iv administration and sc inoculation of B16 melanoma.
Mus musculus [18] = species on record: Mus musculus; test: Antitumor activity measured as median survival time, against C26 colon carcinoma.; assay type: functional; in short: as §5
Mus musculus [19] = species on record: Mus musculus; test: Antitumor activity measured as optimal dose, against C26 colon carcinoma.; assay type: functional
In short: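 Primary colon C26 carcinoma cells (trypan blue excluding, 2.5 × 10^5 cells/mouse) implanted in CDF1 mice on day 0. Drug given ip on days 1, 5 and 9 in 0.1 mL 5% v/v Me2SO-saline. Optimal dose in […]; %ILS and 60-day survivors scored.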

[20] = Ratio of DNA to compound bound entirely by covalent bonding to DNA base.; assay type: functional; in short: as §1
Mus musculus [21] = test: Antitumor activity measured as % increase in life span, for iv administration of compound and sc inoculation of B16 melanoma.; remark: listed apart in the source
P388/ADR [22] = test: Antitumor activity measured as Median survival time in days against P388/ADR, in ip implanted CDF1 mice, treated ip, qd 1-9; assay type: functional, Mus musculus; in short: as §3
Bos taurus = species on record: Bos taurus; test: Thermal denaturation of calf thymus DNA measured as ΔTm; conditions: cattle, in vitro
P388/ADR [23] = test: Antitumor activity measured as %ILS against P388/ADR, in ip implanted CDF1 mice, treated ip, qd 1-9; assay type: functional, Mus musculus; in short: as §3
Mus musculus [24] = test: Antitumor activity measured as median survival time, for iv administration and sc inoculation of B16 melanoma.; remark: listed apart in the source

## Cc1c2oc3c(C)c(OCC4CO4)cc(C(=O)N[C@@H]4C(=O)N[C@@H](C(C)C)C(=O)N5CCC[C@H]5C(=O)N(C)CC(=O)N(C)[C@@H](C(C)C)C(=O)O[C@H]4C)c3nc-2c(C(=O)N[C@@H]2C(=O)N[C@@H](C(C)C)C(=O)N3CCC[C@H]3C(=O)N(C)CC(=O)N(C)[C@@H](C(C)C)C(=O)O[C@H]2C)c(N)c1=O (stereo in doubt)
[1]
  Ratio: 520
[2]
  Ratio: 32

## Cc1c2oc3c(C)c(OCC4CO4)cc(C(=O)N[C@@H]4C(=O)N[C@H](C(C)C)C(=O)N5CCC[C@H]5C(=O)N(C)CC(=O)N(C)[C@@H](C(C)C)C(=O)O[C@@H]4C)c3nc-2c(C(=O)N[C@@H]2C(=O)N[C@H](C(C)C)C(=O)N3CCC[C@H]3C(=O)N(C)CC(=O)N(C)[C@@H](C(C)C)C(=O)O[C@@H]2C)c(N)c1=O (stereo in doubt; 3b) [listing 1 of 2 here]
L1210 [3]
  IC50: 0.08 µM
L1210 [4]; l1210
  IC50: 0.024 µM

## Cc1c2oc3c(C)c(OCC4CO4)cc(C(=O)N[C@@H]4C(=O)N[C@H](C(C)C)C(=O)N5CCC[C@H]5C(=O)N(C)CC(=O)N(C)[C@@H](C(C)C)C(=O)O[C@@H]4C)c3nc-2c(C(=O)N[C@@H]2C(=O)N[C@H](C(C)C)C(=O)N3CCC[C@H]3C(=O)N(C)CC(=O)N(C)[C@@H](C(C)C)C(=O)O[C@@H]2C)c(N)c1=O (stereo in doubt; 3b) [listing 2 of 2 here]
L1210 [5]
  IC50: 0.0287 µM
P388/ADR [6]
  ILS: 344%
Mus musculus [7]
  ILS: 105%
Mus musculus [8]
  ILS: 64%
Mus musculus [9]
  ILS: 64%
P388/ADR [10]
  IC50: 0.08 µM
B16
  IC50: 0.0025 µM
P388/ADR [11]
  Dose: 0.65 mg/kg
L1210 [12]
  Dose: 0.05 mg/kg
Mus musculus [13]
  MST: 39 days
Mus musculus [14]
  Dose: 1 mg/kg
Mus musculus [15]
  ILS: 186%
P388/ADR [16]
  MST: 40 days
Mus musculus [17]
  MST: 54 days
Mus musculus [18]
  MST: 36 days
Mus musculus [19]
  Dose: 0.6 mg/kg

## Cc1c2oc3c(C)c(OCC4CO4)cc(C(=O)N[C@@H]4C(=O)N[C@@H](C(C)C)C(=O)N5CCC[C@H]5C(=O)N(C)CC(=O)N(C)[C@@H](C(C)C)C(=O)O[C@H]4C)c3nc-2c(C(=O)N[C@@H]2C(=O)N[C@@H](C(C)C)C(=O)N3CCC[C@H]3C(=O)N(C)CC(=O)N(C)[C@@H](C(C)C)C(=O)O[C@H]2C)c(N)c1=O (stereo in doubt; 3b)
[20]
  Ratio: 480
[2]
  Ratio: 32

## Cc1c2oc3c(C)ccc(C(=O)N[C@@H]4C(=O)N[C@H](C(C)C)C(=O)N5CCC[C@H]5C(=O)N(C)CC(=O)N(C)[C@@H](C(C)C)C(=O)O[C@@H]4C)c3nc-2c(C(=O)N[C@@H]2C(=O)N[C@H](C(C)C)C(=O)N3CCC[C@H]3C(=O)N(C)CC(=O)N(C)[C@@H](C(C)C)C(=O)O[C@@H]2C)c(N)c1=O [DACTINOMYCIN] (I: T[dV]P[Sar][NMeV] / II: T[dV]P[Sar][NMeV]; ester I:1-I:C, II:1-II:C; linker I:N-II:N via Actinocin(1to9))
L1210 [5]
  IC50: 0.0601 µM
Mus musculus [7]
  ILS: 52%
Mus musculus [8]
  ILS: 52%
P388/ADR [10]
  IC50: 2.5 µM
L1210 [3]
  IC50: 0.38 µM
B16
  IC50: 0.003 µM
P388/ADR [11]
  Dose: 0.075 mg/kg
L1210 [12]
  Dose: 0.025 mg/kg
Mus musculus [21]
  ILS: 36%
Mus musculus [13]
  MST: 29 days
Mus musculus [14]
  Dose: 0.9 mg/kg
Mus musculus [15]
  ILS: 55%
P388/ADR [22]
  MST: 12 days
Mus musculus [17]
  MST: 45 days
Bos taurus
  ΔTm: 7.1
L1210 [4]; Mus musculus, L1210
  IC50: 0.019 µM
P388/ADR [23]
  ILS: 33%
[2]
  Ratio: 26
Mus musculus [18]
  MST: 33.5 days
Mus musculus [19]
  Dose: 0.3 mg/kg

## COc1cccc2c1C(=O)c1c(O)c3c(c(O)c1C2=O)C[C@@](O)(C(=O)CO)C[C@@H]3O[C@H]1C[C@H](N)[C@H](O)[C@H](C)O1 [DOXORUBICIN]
Mus musculus [7]
  ILS: 224%
Mus musculus [8]
  ILS: 118%
Mus musculus [24]
  MST: 59 days
Mus musculus [21]
  ILS: 79%
Mus musculus [13]
  MST: 60 days
Mus musculus [18]
  MST: 48 days
Mus musculus [19]
  Dose: 2.5 mg/kg
